In ChEMBL document CHEMBL4765441, “Design, synthesis and anti-cancer activity of pyrrole-imidazole polyamides through target-downregulation of c-kit gene expression” (Eur J Med Chem, 2020):
Counter-ions that a name gives are not always drawn. One block for each compound: values may come before it. Calls of active or inactive are those of the source. The calls are words filed in the database; no cut-off is given here.

Tests used:
dsDNA [1] = assay: Binding affinity to 5'-AGGGGAGGCGAGGAGGGGCGTGGCCGG-3'/3'-TCCCCTCCGCTCCTCCCCGCACCGGCC-5' dsDNA (unknown origin) at 0 to 32 uM by SYBR GOLD staining based EMSA; format: nucleic-acid assay; conditions: Homo sapiens; dose 0-32 µM
How it was run: (§1)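 Target 27-bp c-kit promoter duplex, annealed at 95 °C, then incubated overnight with or without compound in pH 7.4 buffer (10 mM Tris-HCl, 10 mM KCl, 0.1 mM EDTA). Mixtures run on 16% native polyacrylamide gel at 150 V for 3 h. Gels stained with SYBR Gold for 30 min and imaged on a gel documentation system.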

Bel-7402 = assay: Antiproliferative activity against human Bel-7402 cells assessed as reduction in cell viability incubated for 48 hrs by xCELLigence RTCA; format: functional, cell-based; conditions: Bel-7402, 48 h
MKN-45 = assay: Antiproliferative activity against human MKN-45 cells assessed as reduction in cell viability incubated for 48 hrs by xCELLigence RTCA; format: functional, cell-based; conditions: MKN-45, 48 h
SGC-7901 [2] = assay: Antiproliferative activity against human SGC7901 cells assessed as reduction in cell viability incubated for 48 hrs by xCELLigence RTCA; format: functional, cell-based; conditions: SGC-7901, 48 h
A549 [3] = assay: Antiproliferative activity against human A549 cells assessed as reduction in cell viability incubated for 48 hrs by xCELLigence RTCA; format: functional, cell-based; conditions: A549, 48 h
SGC-7901 [4] = assay: Induction of morphological changes in human SGC7901 cells assessed as appearance of round shaped cells at 7.5 uM incubated for 36 hrs by microscopic analysis; format: functional, cell-based
How it was run: (§2)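 Cells seeded at 2 × 10^5 per well and grown 24 h. Medium then replaced with compound-containing medium. After 36 h co-culture, morphology inspected by light microscopy.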

dsDNA [5] = assay: Binding affinity to 5'-AGGGGAGGCGAGGAGGGGCGTGGCCGG-3'/3'-TCCCCTCCGCTCCTCCCCGCACCGGCC-5' dsDNA (unknown origin) at 1:8 DNA:compound ratio by SYBR GOLD staining based EMSA; format: nucleic-acid assay; conditions: Homo sapiens; how it was run: as §1
dsDNA [6] = assay: Binding affinity to 5'-AGGGGAGGCGAGGAGGGGCGTGGCCGG-3'/3'-TCCCCTCCGCTCCTCCCCGCACCGGCC-5' dsDNA (unknown origin) by SYBR GOLD staining based EMSA; format: nucleic-acid assay; conditions: Homo sapiens; how it was run: as §1
SGC-7901 [7] = assay: Inhibition of cell migration in human SGC7901 cells at 1.5 uM incubated for 48 hrs by inverted fluorescence microscope based scratch wound healing assay; format: functional
How it was run: (§3)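 20 × 10^4 cells per well grown to 80% confluence. Wound scratched with a pipette tip, washed twice with PBS and photographed under an inverted fluorescence microscope. Cells then held in serum-free medium with compound for 48 h. Migration measured as distance moved from the wound edge; mean ± SD, n = 3.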

A549 [8] = assay: Inhibition of cell migration in human A549 cells at 1.5 uM incubated for 48 hrs by inverted fluorescence microscope based scratch wound healing assay; format: functional; how it was run: as §3
SGC-7901 [9] = assay: Induction of morphological changes in human SGC7901 cells assessed as cell detachment at 7.5 uM incubated for 36 hrs by microscopic analysis; format: functional, cell-based; how it was run: as §2
SGC-7901 [10] = assay: Induction of morphological changes in human SGC7901 cells assessed as apoptotic body formation at 7.5 uM incubated for 36 hrs by microscopic analysis; format: functional, cell-based; how it was run: as §2
A549 [11] = assay: Induction of morphological changes in human A549 cells assessed as cell detachment at 15 uM incubated for 36 hrs by microscopic analysis; format: functional, cell-based; how it was run: as §2
A549 [12] = assay: Induction of morphological changes in human A549 cells assessed as membrane bulge at 15 uM incubated for 36 hrs by microscopic analysis; format: functional, cell-based; how it was run: as §2
SGC-7901 [13] = assay: Induction of apoptosis in human SGC7901 cells assessed as apoptotic rate at 20 uM incubated for 36 hrs by Annexin V-FITC/propidium iodide staining-based flow cytometric analysis; format: functional
A549 [14] = assay: Induction of apoptosis in human A549 cells assessed as apoptotic rate at 20 uM incubated for 36 hrs by Annexin V-FITC/propidium iodide staining-based flow cytometric analysis; format: functional
SGC-7901 [15] = assay: Down regulation of c-kit gene expression in human SGC-7901 cells at 15 uM incubated for 36 hrs by Western blot analysis; format: functional, cell-based
How it was run: (§4)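 Cells exposed to compound for 36 h, then lysed in RIPA and protein measured by BCA. 30 units of total protein separated by 10% SDS-PAGE, transferred to PVDF and blocked with 5% BSA. Primary antibodies, with β-tubulin as reference, at 4 °C; secondary 2 h; ECL detection. Bands quantified by densitometry, mean ± SD, n = 3.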

A549 [16] = assay: Down regulation of c-kit gene expression in human A549 cells at 15 uM incubated for 36 hrs by Western blot analysis; format: functional, cell-based; how it was run: as §4
dsDNA [17] = assay: Binding affinity to 5'-AGGGGAGGCGAGGAGGGGCGTGGCCGG-3'/3'-TCCCCTCCGCTCCTCCCCGCACCGGCC-5' dsDNA (unknown origin) by circular dichroism spectroscopic analysis; format: nucleic-acid assay; conditions: Homo sapiens
How it was run: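 Target duplex annealed at 95 °C, held 24 h in pH 7.0 buffer (10 mM sodium cacodylate, 100 mM NaCl, 0.5% DMSO), then degassed. Compound titrated in at compound:DNA ratios 0.0–3.0, room temperature, 15 min equilibration per addition. CD read 225–400 nm in a 5 mm quartz cell at 100 nm/min, 5.0 nm bandwidth. Average of three parallel runs.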

Activity (dsDNA [1]): inactive
SMILES: CC(=O)Nc1cn(C)c(C(=O)Nc2cn(C)c(C(=O)NC[C@@H](O)CC(=O)Nc3cn(C)c(C(=O)Nc4cn(C)c(C(=O)NCC[C@@H](N)C(=O)Nc5cc(C(=O)Nc6cc(C(=O)NCCC(=O)Nc7cc(C(=O)Nc8cc(C(=O)NCCC(=O)NCCCN(C)C)n(C)c8)n(C)c7)n(C)c6)n(C)c5)n4)n3)n2)n1

Activity (dsDNA [1]): inactive
SMILES: CC(=O)Nc1cn(C)c(C(=O)Nc2cn(C)c(C(=O)NCCC(=O)Nc3cn(C)c(C(=O)Nc4cn(C)c(C(=O)NCC[C@@H](N)C(=O)Nc5cc(C(=O)Nc6cc(C(=O)NC[C@@H](O)CC(=O)Nc7cc(C(=O)Nc8cc(C(=O)NCCC(=O)NCCCN(C)C)n(C)c8)n(C)c7)n(C)c6)n(C)c5)n4)n3)n2)n1

SMILES: Cc1ccc(NC(=O)c2ccc(CN3CCN(C)CC3)cc2)cc1Nc1nccc(-c2cccnc2)n1 [IMATINIB MESYLATE]
IC50 (Bel-7402): 55.5 µM
IC50 (MKN-45): 12.2 µM
IC50 (SGC-7901 [2]): 0.208 µM
IC50 (A549 [3]): 1.87 µM

Activity (dsDNA [5]): Active
Activity (dsDNA [6]): Dose-dependent effect
IC50 (Bel-7402): 14.9 µM
IC50 (MKN-45): 19.9 µM
IC50 (SGC-7901 [2]): 6.05 µM
IC50 (A549 [3]): 7.93 µM
Activity (dsDNA [17]): Active
SMILES: CC(=O)Nc1cn(C)c(C(=O)Nc2cn(C)c(C(=O)Nc3cc(C(=O)Nc4cn(C)c(C(=O)NCCC(=O)Nc5cn(C)c(C(=O)Nc6cn(C)c(C(=O)NCC[C@@H](NC(=O)c7nc(NC(=O)c8nc(NC(=O)c9nccn9C)cn8C)cn7C)C(=O)Nc7cc(C(=O)Nc8cc(C(=O)NC[C@@H](O)CC(=O)Nc9cc(C(=O)Nc%10cn(C)c(C(=O)Nc%11cc(C(=O)Nc%12cc(C(=O)NCCC(=O)NCCCN(C)C)n(C)c%12)n(C)c%11)n%10)n(C)c9)n(C)c8)n(C)c7)n6)n5)n4)n(C)c3)n2)n1.Cl.Cl
Activity (SGC-7901 [4]): Active
inhibition at 1.5 µM (SGC-7901 [7]): 80.8%
inhibition at 1.5 µM (A549 [8]): 73.5%
Activity (SGC-7901 [9]): Active
Activity (SGC-7901 [10]): Active
Activity (A549 [11]): Active
Activity (A549 [12]): Active
Activity (SGC-7901 [13]): 53.3%
Activity (A549 [14]): 47.9%
Activity (SGC-7901 [15]): Active
Activity (A549 [16]): Active

Activity (dsDNA [1]): inactive
SMILES: CC(=O)Nc1cn(C)c(C(=O)Nc2cn(C)c(C(=O)Nc3cn(C)c(C(=O)NCCC(=O)Nc4cn(C)c(C(=O)Nc5cn(C)c(C(=O)NCC[C@@H](N)C(=O)Nc6cc(C(=O)Nc7cc(C(=O)NC[C@@H](O)CC(=O)Nc8cc(C(=O)Nc9cc(C(=O)Nc%10cc(C(=O)NCCC(=O)NCCCN(C)C)n(C)c%10)n(C)c9)n(C)c8)n(C)c7)n(C)c6)n5)n4)n3)n2)n1
